From ChEMBL document CHEMBL5058577, “EUbOPEN Chemogenomics Library 2 (Multiplex)” (2022)

Test system: Fibroblast
Assay: Multiplex assay against human fibroblast
Type: toxicity, cell-based
Outline: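 Live cells carried four stains from seeding: Hoechst33342, BioTracker Green Microtubule Cytoskeleton Dye, MitoTracker Red and Annexin V Alexa Fluor 680. They were imaged on a CQ1 microscope at 37°C and 5% CO2 after compound addition. Using CellPathfinder machine-learning gating, cells were split into Hoechst high-intensity objects or normal cells, normal cells into healthy, pyknosed or fragmented nuclei, and pyknosed cells into mitotic or apoptotic; tubulin, mitochondrial-mass and membrane-permeability phenotypes are per cents of healthy-nucleus cells.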

[1] = 12 h, 1 µM, compound concentration 1 uM, replicate 1
[2] = 12 h, 1 µM, compound concentration 1 uM, replicate 2
[3] = 12 h, 10 µM, compound concentration 10 uM, replicate 1
[4] = 12 h, 10 µM, compound concentration 10 uM, replicate 2
[5] = 24 h, 1 µM, compound concentration 1 uM, replicate 1
[6] = 24 h, 1 µM, compound concentration 1 uM, replicate 2
[7] = 24 h, 10 µM, compound concentration 10 uM, replicate 1
[8] = 24 h, 10 µM, compound concentration 10 uM, replicate 2
[9] = 48 h, 1 µM, compound concentration 1 uM, replicate 1
[10] = 48 h, 1 µM, compound concentration 1 uM, replicate 2
[11] = 48 h, 10 µM, compound concentration 10 uM, replicate 1
[12] = 48 h, 10 µM, compound concentration 10 uM, replicate 2

c1cc(OCCCN2CCCCC2)ccc1CN1CCCCC1 [JNJ-5207852]
Population Apoptotic (%) [1]: 37%
Population Fragmented Nuclei (%) [1]: 15%
Population Healthy Nuclei (%) [1]: 64%
Population Hoechst High Intensity Objects (%) [1]: 1%
Population Membrane Permeable-Phenotype (%) [1]: 0%
Population Mitochondria Different-Phenotype (%) [1]: 2%
Population Mitotic Cells (%) [1]: 62%
Population Normal (%) [1]: 98%
Population Pyknosed Nuclei (%) [1]: 20%
Population Tubulin-Different-Phenotype (%) [1]: 26%
Total Cell Count [1]: 181
Population Apoptotic (%) [2]: 26%
Population Fragmented Nuclei (%) [2]: 24%
Population Healthy Nuclei (%) [2]: 51%
Population Hoechst High Intensity Objects (%) [2]: 7%
Population Membrane Permeable-Phenotype (%) [2]: 8%
Population Mitochondria Different-Phenotype (%) [2]: 5%
Population Mitotic Cells (%) [2]: 73%
Population Normal (%) [2]: 92%
Population Pyknosed Nuclei (%) [2]: 23%
Population Tubulin-Different-Phenotype (%) [2]: 49%
Total Cell Count [2]: 153
Population Apoptotic (%) [3]: 50%
Population Fragmented Nuclei (%) [3]: 22%
Population Healthy Nuclei (%) [3]: 68%
Population Hoechst High Intensity Objects (%) [3]: 1%
Population Membrane Permeable-Phenotype (%) [3]: 0%
Population Mitochondria Different-Phenotype (%) [3]: 6%
Population Mitotic Cells (%) [3]: 50%
Population Normal (%) [3]: 98%
Population Pyknosed Nuclei (%) [3]: 9%
Population Tubulin-Different-Phenotype (%) [3]: 35%
Total Cell Count [3]: 193
Population Apoptotic (%) [4]: 43%
Population Fragmented Nuclei (%) [4]: 36%
Population Healthy Nuclei (%) [4]: 42%
Population Membrane Permeable-Phenotype (%) [4]: 12%
Population Mitochondria Different-Phenotype (%) [4]: 10%
Population Mitotic Cells (%) [4]: 56%
Population Pyknosed Nuclei (%) [4]: 20%
Population Tubulin-Different-Phenotype (%) [4]: 60%
Total Cell Count [4]: 114
Population Apoptotic (%) [5]: 38%
Population Fragmented Nuclei (%) [5]: 18%
Population Healthy Nuclei (%) [5]: 66%
Population Hoechst High Intensity Objects (%) [5]: 2%
Population Membrane Permeable-Phenotype (%) [5]: 0%
Population Mitochondria Different-Phenotype (%) [5]: 2%
Population Mitotic Cells (%) [5]: 61%
Population Normal (%) [5]: 97%
Population Pyknosed Nuclei (%) [5]: 15%
Population Tubulin-Different-Phenotype (%) [5]: 23%
Total Cell Count [5]: 176
Population Apoptotic (%) [6]: 33%
Population Fragmented Nuclei (%) [6]: 28%
Population Healthy Nuclei (%) [6]: 51%
Population Hoechst High Intensity Objects (%) [6]: 5%
Population Membrane Permeable-Phenotype (%) [6]: 5%
Population Mitochondria Different-Phenotype (%) [6]: 6%
Population Mitotic Cells (%) [6]: 66%
Population Normal (%) [6]: 95%
Population Pyknosed Nuclei (%) [6]: 19%
Population Tubulin-Different-Phenotype (%) [6]: 55%
Total Cell Count [6]: 160
Population Apoptotic (%) [7]: 60%
Population Fragmented Nuclei (%) [7]: 24%
Population Healthy Nuclei (%) [7]: 65%
Population Hoechst High Intensity Objects (%) [7]: 1%
Population Membrane Permeable-Phenotype (%) [7]: 0%
Population Mitochondria Different-Phenotype (%) [7]: 6%
Population Mitotic Cells (%) [7]: 40%
Population Normal (%) [7]: 99%
Population Pyknosed Nuclei (%) [7]: 10%
Population Tubulin-Different-Phenotype (%) [7]: 34%
Total Cell Count [7]: 201
Population Apoptotic (%) [8]: 41%
Population Fragmented Nuclei (%) [8]: 45%
Population Healthy Nuclei (%) [8]: 38%
Population Hoechst High Intensity Objects (%) [8]: 5%
Population Membrane Permeable-Phenotype (%) [8]: 4%
Population Mitochondria Different-Phenotype (%) [8]: 13%
Population Mitotic Cells (%) [8]: 58%
Population Normal (%) [8]: 94%
Population Pyknosed Nuclei (%) [8]: 15%
Population Tubulin-Different-Phenotype (%) [8]: 67%
Total Cell Count [8]: 118
Population Apoptotic (%) [9]: 70%
Population Fragmented Nuclei (%) [9]: 18%
Population Healthy Nuclei (%) [9]: 63%
Population Hoechst High Intensity Objects (%) [9]: 2%
Population Membrane Permeable-Phenotype (%) [9]: 0%
Population Mitochondria Different-Phenotype (%) [9]: 2%
Population Mitotic Cells (%) [9]: 29%
Population Normal (%) [9]: 97%
Population Pyknosed Nuclei (%) [9]: 17%
Population Tubulin-Different-Phenotype (%) [9]: 23%
Total Cell Count [9]: 184
Population Apoptotic (%) [10]: 44%
Population Fragmented Nuclei (%) [10]: 32%
Population Healthy Nuclei (%) [10]: 48%
Population Hoechst High Intensity Objects (%) [10]: 4%
Population Membrane Permeable-Phenotype (%) [10]: 5%
Population Mitotic Cells (%) [10]: 55%
Population Normal (%) [10]: 95%
Population Pyknosed Nuclei (%) [10]: 18%
Population Tubulin-Different-Phenotype (%) [10]: 50%
Total Cell Count [10]: 160
Population Apoptotic (%) [11]: 55%
Population Fragmented Nuclei (%) [11]: 19%
Population Healthy Nuclei (%) [11]: 70%
Population Hoechst High Intensity Objects (%) [11]: 2%
Population Membrane Permeable-Phenotype (%) [11]: 0%
Population Mitochondria Different-Phenotype (%) [11]: 2%
Population Mitotic Cells (%) [11]: 44%
Population Normal (%) [11]: 97%
Population Pyknosed Nuclei (%) [11]: 9%
Population Tubulin-Different-Phenotype (%) [11]: 34%
Total Cell Count [11]: 189
Population Apoptotic (%) [12]: 30%
Population Fragmented Nuclei (%) [12]: 48%
Population Healthy Nuclei (%) [12]: 41%
Population Hoechst High Intensity Objects (%) [12]: 3%
Population Membrane Permeable-Phenotype (%) [12]: 5%
Population Mitochondria Different-Phenotype (%) [12]: 11%
Population Mitotic Cells (%) [12]: 69%
Population Normal (%) [12]: 96%
Population Pyknosed Nuclei (%) [12]: 10%
Population Tubulin-Different-Phenotype (%) [12]: 66%
Total Cell Count [12]: 132
